# Screening results: PubChem BioAssay, several laboratories
# An excerpt weighted towards active compounds, which were near 3.9% of everything screened.
# TMEM16A inh = TMEM16A chloride channel inhibitors, primary screen, cell-based, HTS; Anoctamin-1 (Mus musculus), Q8BHY3; HEK293 TMEM16A/YFP iodide influx fluorescence, ionomycin; normalized B-score (activity score, 25-100; higher = stronger inhibition) at 10 µM; 310,000 tested, 1.2% active;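 active means ratio plate-corrected score three or more library SD toward inhibition, starting fluorescence score within five deviations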;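 further: score derived from kinetic fluorescence span divided by baseline fluorescence per well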
# Target sequence (Q8BHY3 whole entry, looked up): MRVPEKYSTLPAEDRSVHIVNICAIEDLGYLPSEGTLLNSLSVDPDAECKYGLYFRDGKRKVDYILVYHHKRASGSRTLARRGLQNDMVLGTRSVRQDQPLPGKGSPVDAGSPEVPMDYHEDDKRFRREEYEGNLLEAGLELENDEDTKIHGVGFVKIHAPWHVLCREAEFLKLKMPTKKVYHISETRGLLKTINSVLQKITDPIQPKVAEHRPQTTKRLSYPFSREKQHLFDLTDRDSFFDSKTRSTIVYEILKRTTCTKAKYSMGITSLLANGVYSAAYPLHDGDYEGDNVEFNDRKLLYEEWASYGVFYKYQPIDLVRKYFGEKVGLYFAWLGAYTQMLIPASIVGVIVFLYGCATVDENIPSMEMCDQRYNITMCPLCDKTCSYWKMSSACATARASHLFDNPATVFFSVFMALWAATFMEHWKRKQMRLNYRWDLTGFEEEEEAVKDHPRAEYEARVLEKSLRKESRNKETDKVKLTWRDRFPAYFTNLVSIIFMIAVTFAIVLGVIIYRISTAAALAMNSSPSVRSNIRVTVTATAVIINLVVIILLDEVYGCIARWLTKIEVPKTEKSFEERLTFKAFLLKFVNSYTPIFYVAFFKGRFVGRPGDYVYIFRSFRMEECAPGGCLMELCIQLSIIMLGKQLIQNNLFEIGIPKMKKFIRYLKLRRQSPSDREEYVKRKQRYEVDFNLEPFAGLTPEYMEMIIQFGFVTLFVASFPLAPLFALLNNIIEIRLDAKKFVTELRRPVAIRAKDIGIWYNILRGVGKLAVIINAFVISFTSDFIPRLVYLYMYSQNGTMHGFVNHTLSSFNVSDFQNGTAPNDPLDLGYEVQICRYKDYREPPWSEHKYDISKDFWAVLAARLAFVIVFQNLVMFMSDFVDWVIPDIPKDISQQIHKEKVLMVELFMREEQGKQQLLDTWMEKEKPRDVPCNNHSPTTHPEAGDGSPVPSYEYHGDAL
# TAAR1 ag = human TAAR1 agonists, primary screen, Fluo-8 calcium fluorescence, CHO RD-HGA16 cells | Trace amine-associated receptor 1 (Homo sapiens), Q96RJ0 | vehicle wells 0%, saturating PEA agonist 100% | activation, % at 3 µM | 360,000 tested, 0.99% active;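 active means activation above the mean activation of all test compounds in the run plus 3 SD, cut at about 38% in these data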
#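 Test system: RD-HGA16 (CHO) cells co-expressing Gα16 and hTAAR1; dosing: one-point dosing at 3 µM (nominal); timing: 17-24 h seeding, 75 min 37 °C dye, 30 min RT; signal: kinetic Fluo-8 calcium fluorescence; read-out basis: % activation relative to PEA EC100 response; controls: DMSO and PEA EC100; replicates: n 1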
# CRFR2-BP antag = antagonists of CRF-BP/CRF-R2 complex, primary screen, cell-based, HEK293, calcium dye fluorescence, uHTS; 350,000 tested, 0.59% active; CRF-induced calcium fluorescence; inhibition, % at 11.8 µM; AID 588475, 2011;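 active means inhibition of the ligand-induced calcium signal above about 50% at the single tested concentration, limit read from the data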
# TAAR1 antagonist = human TAAR1 antagonists, primary screen, Fluo-8 calcium fluorescence, CHO RD-HGA16 cells; inhibition, % at 3 µM; antagonist; AID 624466, 2012; 360,000 tested, 1.5% active; Trace amine-associated receptor 1 (Homo sapiens), Q96RJ0;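 active means inhibition above a per-plate cutoff, the mean inhibition of test compounds on that plate plus 3 SD, cut at about 49% in these data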;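 further: 0% = DMSO plus EC80 beta-PEA response and 100% = DMSO alone without agonist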
#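 Test system: CHO RD-HGA16 cells bearing hTAAR1 | Reagent: β-PEA, EC80 | Compound dosing: 3 µM, single point | Schedule: Dye loading 75 min at 37 °C, then 30 min room temperature | Signal: Calcium fluorescence with Fluo-8 | Evaluation: Percent inhibition of PEA-evoked calcium signal, max/basal emission ratio | Control set: DMSO-only wells and EC80 β-PEA-stimulated wells | Repeats: Singlicate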
# ANO1 activ = TMEM16A chloride channel activators or potentiators, primary screen, cell-based, HTS | Anoctamin-1 (Mus musculus), Q8BHY3 | HEK293 TMEM16A/YFP-H148Q/I152L, iodide quench fluorescence; active compounds read low | B-score at 10 µM | 340,000 tested, 0.3% active | AID 623877, 2012;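 active means fluorescence-ratio B-score plate-corrected deviation score at least 3 library SD below zero, with starting fluorescence score within 5 deviations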;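 further: channel opened by trigger with iodide after compound preincubation; score built on the fluorescence ratio of max minus min over baseline; more negative score means more quench and so TMEM16A activation or potentiation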
# CRFBP-R2 agonist = agonists of CRF-BP/CRF-R2 complex, primary screen, cell-based, HEK293, calcium dye fluorescence, uHTS; activation, % at 13.2 µM; calcium dye fluorescence (FLIPR); percent of saturating CRF peptide response; CRF-binding protein / CRF receptor 2 complex (human); 350,000 tested, 0.46% active;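 active means activation of at least 50%, plus an integration ratio under a set limit after plate pattern correction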;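 further: plate controls were neutral control wells without compound for no effect and CRF at EC100 for full effect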
# TAAR1 nonsel count = nonselective antagonists in TAAR1 counter-screen cells, counter-screen for hTAAR1 antagonist project, cell-based, fluorescence, calcium | 2,400 tested, 77% active | inhibition, % at 3 µM | AID 651780, 2012 | counterscreen cell line, antagonist mode | shares compounds with TAAR1 antagonist; in the data active means inhibition above about 22%;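 further: CHO-Ga16 host cells stimulated with ATP at an EC80 level; 0% = agonist EC80 plus vehicle and 100% = vehicle without agonist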
# TAAR1 ant conf = human TAAR1 antagonists, retest of hits, confirmation, cell-based, fluorescence. shares compounds with TAAR1 antagonist. TAAR1-expressing cells, fluorescence antagonist read-out. AID 651785, 2012. inhibition, % at 3 µM. 2,400 tested, 40% active; in the data active means inhibition above about 49%;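 further: CHO-Ga16 host cells challenged with agonist PEA near its EC80; 0% = agonist at EC80 plus vehicle and 100% = vehicle with no agonist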
# Ga16 nonsel ag = calcium activation in Ga16-expressing cells, counter-screen for TAAR1 antagonist project, cell-based, fluorescence; activation, % at 3 µM; agonist counterscreen; 2,400 tested, 18% active; shares compounds with TAAR1 antagonist; AID 651953, 2012; in the data active means activation above about 12%;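 further: 0% = vehicle wells and 100% = saturating stimulus response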
# TAAR1 ag count = TAAR1 activation by candidate antagonists – cell-based, fluorescence, counter-screen for TAAR1 antagonist project. shares compounds with TAAR1 antagonist. hTAAR1 cell line, agonist mode. activation, % at 3 µM. 2,400 tested, 2% active. AID 651955, 2012; in the data active means activation above about 37%;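 further: CHO cells stably expressing TAAR1 with calcium dye readout; 0% = DMSO vehicle and 100% = full agonist response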
# An asterisk follows results filed as active; i = inactive; / = no result shown.
SMILES,TMEM16A inh,TAAR1 ag,CRFR2-BP antag,TAAR1 antagonist,ANO1 activ,CRFBP-R2 agonist,TAAR1 nonsel count,TAAR1 ant conf,Ga16 nonsel ag,TAAR1 ag count
O=C(NCc1cccs1)c1ccc2sc(COCCO)nc2c1,/,5,/,3,/,/,/,/,/,/
O=C(COC(=O)/C=C/c1cn(-c2ccccc2)nc1-c1ccc2c(c1)OCCO2)NC1CCS(=O)(=O)C1 (stereo unspecified),i,14,13,87*,i,3,40*,55*,8,7
Cc1nc2scc(-c3ccc(C(C)C)cc3)c2c(=O)n1N,i,6,4,21,i,-1,/,/,/,/
C=C(C)C1CCC(C)=C1COC(=O)Nc1ccccc1 (stereo unspecified),i,21,21,53*,i,-1,-2,2,-1,-3
COc1cccc2oc3cc(C#CC4(O)CCCCC4)ccc3c(=O)c12,i,22,-22,57*,i,1,22*,32,7,17
CC(C)(Oc1ccc(Cl)cc1)C(=O)NCC(c1cccs1)N1CCOCC1 (stereo unspecified),i,9,-3,58*,i,1,17,23,5,1
O=C(c1cc(-c2ccncc2)nc2ccccc12)N1CCN(Cc2ccccc2)CC1,/,19,-14,57*,i,0,19,40,12*,14
Cc1ccc(CN(C(=O)COc2ccc(C)c(C)c2)C2CCS(=O)(=O)C2)o1 (stereo unspecified),i,1,-2,-15,i,-3,/,/,/,/
CCOC(=O)C(Cc1ccc(NC(C)=O)cc1)N1C(=O)c2ccccc2C1=O (stereo unspecified),/,14,6,58*,i,0,24*,46,9,8
CC1C/C(=N\NC(=O)c2cccnc2)CC(C)(C)C1 (stereo unspecified),i,5,-1,-21,i,0,/,/,/,/
Cc1ccc(NC(=O)c2ccc(N3CCOCC3)c([N+](=O)[O-])c2)cc1S(=O)(=O)N1CCOCC1,i,32,-13,68*,i,0,42*,60*,16*,13
COc1ccc(/C=C(\C#N)C(=O)c2c(C)[nH]c3ccccc23)cc1OC,i,5,-25,59*,i,1,17,32,2,3
CCOc1ccc(-c2c(C(=O)N/N=C(\C)c3ccccc3OC)nnn2-c2nonc2N)cc1,i,5,-3,-19,i,0,/,/,/,/
O=C(NCc1cc(C(F)(F)F)ccc1Cl)c1cccc2c1C(=O)c1ccc(N3CCOCC3)cc1S2(=O)=O,/,18,-6,60*,i,45,33*,50*,22*,22
C/C(=N\NC(=S)NCCc1ccccc1)c1ccc(Cl)cc1Cl,i,4,21,23,i,0,/,/,/,/
C=CCN(C(=O)c1csnn1)C(C(=O)NCc1ccc(F)cc1)c1sccc1C (stereo unspecified),i,4,-5,24,i,0,/,/,/,/
COc1cc(NC(=O)c2cc3ccccc3o2)c(OC)cc1Cl,i,10,-2,55*,i,1,17,54*,0,1
CC(C)C[C@H](NC(=O)c1nc[nH]c1C(=O)NCC(=O)OCc1ccccc1)C(=O)OCc1ccccc1,i,11,-5,67*,i,3,21,53*,11,17
CSCCC(NS(=O)(=O)c1cccc(C(F)(F)F)c1)C(=O)N(C)Cc1ccc2c(c1)OCCO2 (stereo unspecified),i,7,0,37,i,1,/,/,/,/
COc1ccc(Nc2ncc(C(=O)N3CCC(C(N)=O)CC3)c3ccccc23)cc1,i,2,16,-4,i,2,/,/,/,/
O=C(COC(=O)C1CCN(c2ccc(C(F)(F)F)cn2)CC1)Nc1ncc(Cl)cc1Cl,/,7,-11,7,i,1,/,/,/,/
CCCCNc1c(-c2ccc(OC)c(SC3CCCCC3)c2)nc2cc(C)ccn12,i,9,-4,84*,i,0,40*,49*,4,10
CC(=O)c1ccc(OCCCC(=O)OCC(=O)N2CCN(S(=O)(=O)c3ccc(C)cc3C)CC2)cc1,/,12,14,33,i,3,/,/,/,/
CC1CCCN(C(c2ccccc2)c2sc3ncnn3c2O)C1 (stereo unspecified),i,0,11,7,i,-4,/,/,/,/
COC(=O)C1=C(C)N(Cc2cccc(C(F)(F)F)c2)C(=NCc2cccc(C(F)(F)F)c2)NC1c1ccc(Cl)cc1 (stereo unspecified),/,11,/,6,/,/,/,/,/,/
SMILES,TMEM16A inh,TAAR1 ag,CRFR2-BP antag,TAAR1 antagonist,ANO1 activ,CRFBP-R2 agonist,TAAR1 nonsel count,TAAR1 ant conf,Ga16 nonsel ag,TAAR1 ag count
Oc1ccccc1OCCOc1ccccc1OCCOc1ccccc1O,i,10,-8,79*,i,-1,35*,55*,9,9
Cc1ccc(C)c(/C=N/Nc2ccccn2)c1,i,-4,-9,105*,i,0,-2,0,1,0
C=CCNC(=O)c1onc(CSc2ccccc2)c1C(=O)O,i,3,4,15,i,0,/,/,/,/
Cc1ccc(S(=O)(=O)N(C)C)cc1NC(=O)c1cc(-c2ccncc2)nc2ccccc12,/,12,-1,54*,i,-2,21,34,7,10
CC1CCCC(NC(=O)CCNC(=O)c2ccccc2Cl)C1C (stereo unspecified),i,4,11,-16,i,0,/,/,/,/
CN1CCN(c2ncnc3c2c(-c2ccccc2)cn3-c2ccc(F)cc2)CC1,i,10,-9,60*,i,3,11,53*,9,28
O=C(CSc1nnc(-c2cccc(Br)c2)o1)N1CCOCC1,i,2,-7,-14,i,-1,/,/,/,/
